Measured values reported in ChEMBL document CHEMBL4834403, “Design and Synthesis of Novel Epigenetic Inhibitors Targeting Histone Deacetylases, DNA Methyltransferase 1, and Lysine Methyltransferase G9a with In Vivo Efficacy in Multiple Myeloma” (J Med Chem, 2021).

Columns and labels:
[1] = target: Histone deacetylase 3/Nuclear receptor corepressor 2 (HDAC3/NCoR2) (Homo sapiens, UniProt O15379); experiment: Inhibition of full length human C-terminal His-tagged HDAC3/human N-terminal GST-agged NCOR2 using fluorogenic acetylated peptide as substrate incubated for 30 mins by fluorescence plate reader assay; assay type: protein-complex assay
NCI-H929 = experiment: Antiproliferative activity against human NCI-H929 cells assessed as inhibition of cell proliferation measured up to 72 hrs by CellTiter96 Aqueous one reagent based assay; assay type: functional; settings: NCI-H929, 72 h, time hrs <=72
[2] = Toxicity in mouse assessed as mouse death at 10 mg/kg, ip after 10 mins; assay type: organism-based; settings: in vivo
How it was run: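 Observation made during a preliminary pharmacokinetic study with i.p. dosing, n = 5 mice per dose level, with blood extraction after administration.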

MM1.S [3] = experiment: Induction of DNA hypomethylation in human MM1.S cells assessed as CPG hypomethylation at position 3 at 2 uM measured after 5 days relative to control; assay type: cell-based; settings: time 5.0 day
How it was run: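 MM1.S cells dosed every day for 5 days at 2 μM or 10 nM. DNA methylation at CpGs of the POU4F2 promoter read by pyrosequencing; run in duplicate.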

[4] = Antiproliferative activity against human KMS-28BM cells assessed as inhibition of cell proliferation measured up to 72 hrs by CellTiter96 Aqueous one reagent based assay; assay type: functional; settings: time hrs <=72
MM1.S [5] = experiment: Antiproliferative activity against human MM1.S cells assessed as inhibition of cell proliferation measured up to 72 hrs by CellTiter96 Aqueous one reagent based assay; assay type: functional
JJN-3 = experiment: Antiproliferative activity against human JJN-3 cells assessed as inhibition of cell proliferation measured up to 72 hrs by CellTiter96 Aqueous one reagent based assay; assay type: functional; settings: JJN-3, 72 h, time hrs <=72
Histone deacetylase 1 = Histone deacetylase 1 (Homo sapiens, UniProt Q13547); experiment: Inhibition of full length human C-terminal His-tagged/C-terminal Flag-tagged HDAC1 using fluorogenic acetylated peptide as substrate incubated for 30 mins by fluorescence plate reader assay
[6] = target: T1, Histone-lysine N-methyltransferase EHMT2 (Homo sapiens, UniProt Q96KQ7); experiment: Inhibition of human G9a enzyme using histone monomethyl-H3K9 peptide as substrate incubated for 1 hr in presence of SAM by TR-FRET assay
T1 sequence (Q96KQ7 whole entry): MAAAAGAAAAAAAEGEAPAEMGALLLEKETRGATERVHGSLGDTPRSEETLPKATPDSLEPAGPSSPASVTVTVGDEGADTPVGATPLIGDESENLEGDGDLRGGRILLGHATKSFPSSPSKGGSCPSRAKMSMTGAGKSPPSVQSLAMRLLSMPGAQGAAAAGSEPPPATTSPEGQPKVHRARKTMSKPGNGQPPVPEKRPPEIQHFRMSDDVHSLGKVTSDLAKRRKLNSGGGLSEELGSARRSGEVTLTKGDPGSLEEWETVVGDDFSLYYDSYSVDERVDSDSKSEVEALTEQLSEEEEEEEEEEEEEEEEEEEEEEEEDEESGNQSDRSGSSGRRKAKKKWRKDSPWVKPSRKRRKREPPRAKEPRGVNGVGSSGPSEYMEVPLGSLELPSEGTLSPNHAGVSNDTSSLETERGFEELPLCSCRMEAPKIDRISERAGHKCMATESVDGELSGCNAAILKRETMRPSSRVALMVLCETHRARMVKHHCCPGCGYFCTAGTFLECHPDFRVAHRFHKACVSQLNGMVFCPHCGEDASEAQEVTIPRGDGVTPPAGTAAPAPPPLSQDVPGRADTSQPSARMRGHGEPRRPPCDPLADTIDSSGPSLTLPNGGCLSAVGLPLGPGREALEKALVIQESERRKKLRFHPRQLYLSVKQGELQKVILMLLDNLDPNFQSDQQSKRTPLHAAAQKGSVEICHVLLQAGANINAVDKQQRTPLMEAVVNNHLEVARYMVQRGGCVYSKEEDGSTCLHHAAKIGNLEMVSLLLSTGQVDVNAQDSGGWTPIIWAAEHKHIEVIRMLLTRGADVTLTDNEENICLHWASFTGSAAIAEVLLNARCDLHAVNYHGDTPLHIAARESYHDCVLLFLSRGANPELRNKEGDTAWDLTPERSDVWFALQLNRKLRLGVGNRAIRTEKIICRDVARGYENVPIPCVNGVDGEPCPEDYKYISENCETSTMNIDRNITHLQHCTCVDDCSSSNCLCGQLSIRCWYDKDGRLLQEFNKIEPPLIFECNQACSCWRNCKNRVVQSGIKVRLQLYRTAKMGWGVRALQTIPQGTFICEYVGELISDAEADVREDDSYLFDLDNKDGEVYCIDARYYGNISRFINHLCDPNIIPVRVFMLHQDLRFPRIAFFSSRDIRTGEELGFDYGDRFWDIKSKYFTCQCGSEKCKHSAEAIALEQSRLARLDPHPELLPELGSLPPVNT

[7] = target: DNA (cytosine-5)-methyltransferase 1 (Homo sapiens, UniProt P26358); experiment: Inhibition of human DNMT1 enzyme using polydeoxy-inosine polydeoxy-cytosine DNA as substrate incubated for 15 mins in presence of SAM by TR-FRET assay
THLE-2 = experiment: Cytotoxicity against human THLE-2 cells assessed as decrease in cell viability measured after 72 hrs by Vialight-plus cell proliferation assay; assay type: cell-based; settings: thle-2, 72 h
How it was run: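 Human THLE-2 cells exposed to compound for 72 h. Cytotoxicity reported as LC50 and pLC50, averaged from at least two independent experiments on different days.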

[8] = Half life in BALB/c RAG2-/- gammaC-/- mouse at 10 mg/kg, ip using 80% saline 10% Tween20 and 10% DMSO formulation measured up to 24 hrs by UPLC-triple quadrupole MS analysis; assay type: ADME, organism-based; settings: in vivo
CYP2C9 = CYP2C9 (Homo sapiens, UniProt P11712); experiment: Inhibition of CYP2C9 in human liver microsomes at 10 uM incubated for 10 mins in presence of NADPH by LC-MS/MS analysis relative to control; assay type: ADME
[9] = Apparent volume of distribution during terminal phase in BALB/c RAG2-/- gammaC-/- mouse at 10 mg/kg, ip using 80% saline 10% Tween20 and 10% DMSO formulation measured up to 24 hrs by UPLC-triple quadrupole MS analysis; assay type: ADME, organism-based; settings: in vivo, read-out: Vz/F
[10] = Stability of the compound in human pooled hepatocytes assessed as parent compound remaining incubated for 60 mins; assay type: ADME, cell-based, Hepatocyte; settings: read-out: Stabilty
CYP2D6 = CYP2D6 (Homo sapiens, UniProt P10635); experiment: Inhibition of CYP2D6 in human liver microsomes at 10 uM incubated for 10 mins in presence of NADPH by LC-MS/MS analysis relative to control; assay type: ADME
[11] = Intrinsic clearance in human pooled hepatocytes; assay type: ADME, cell-based, Hepatocyte; settings: read-out: CLH
MM1.S [12] = experiment: Antitumor activity against human MM1.S cells xenografted in BALB/c RAG2-/- gammaC-/- mouse assessed as reduction in tumor volume at 10 mg/kg, ip administered for 5 consecutive days followed by 2 days rest and measured after 35 days (reference value: 3836 +/- 1696 mm3); assay type: functional; settings: time 35 day
[13] = time hrs <=72, read-out: pGI50 (converted)

Sequence of Histone deacetylase 3/Nuclear receptor corepressor 2 (HDAC3/NCoR2) (O15379 whole entry): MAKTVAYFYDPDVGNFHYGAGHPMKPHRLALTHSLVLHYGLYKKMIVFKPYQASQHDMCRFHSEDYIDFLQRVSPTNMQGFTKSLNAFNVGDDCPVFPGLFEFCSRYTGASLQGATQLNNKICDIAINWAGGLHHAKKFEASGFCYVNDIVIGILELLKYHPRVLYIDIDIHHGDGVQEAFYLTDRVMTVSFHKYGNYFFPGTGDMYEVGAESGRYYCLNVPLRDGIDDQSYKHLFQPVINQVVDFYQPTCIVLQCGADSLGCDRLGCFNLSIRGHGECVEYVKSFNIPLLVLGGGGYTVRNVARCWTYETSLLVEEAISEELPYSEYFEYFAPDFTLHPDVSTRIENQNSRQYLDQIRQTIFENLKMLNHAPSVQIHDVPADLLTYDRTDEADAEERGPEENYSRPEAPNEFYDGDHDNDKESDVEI
Sequence of Histone deacetylase 3/Nuclear receptor corepressor 2 (HDAC3/NCoR2) (Q9Y618 whole entry, further chain): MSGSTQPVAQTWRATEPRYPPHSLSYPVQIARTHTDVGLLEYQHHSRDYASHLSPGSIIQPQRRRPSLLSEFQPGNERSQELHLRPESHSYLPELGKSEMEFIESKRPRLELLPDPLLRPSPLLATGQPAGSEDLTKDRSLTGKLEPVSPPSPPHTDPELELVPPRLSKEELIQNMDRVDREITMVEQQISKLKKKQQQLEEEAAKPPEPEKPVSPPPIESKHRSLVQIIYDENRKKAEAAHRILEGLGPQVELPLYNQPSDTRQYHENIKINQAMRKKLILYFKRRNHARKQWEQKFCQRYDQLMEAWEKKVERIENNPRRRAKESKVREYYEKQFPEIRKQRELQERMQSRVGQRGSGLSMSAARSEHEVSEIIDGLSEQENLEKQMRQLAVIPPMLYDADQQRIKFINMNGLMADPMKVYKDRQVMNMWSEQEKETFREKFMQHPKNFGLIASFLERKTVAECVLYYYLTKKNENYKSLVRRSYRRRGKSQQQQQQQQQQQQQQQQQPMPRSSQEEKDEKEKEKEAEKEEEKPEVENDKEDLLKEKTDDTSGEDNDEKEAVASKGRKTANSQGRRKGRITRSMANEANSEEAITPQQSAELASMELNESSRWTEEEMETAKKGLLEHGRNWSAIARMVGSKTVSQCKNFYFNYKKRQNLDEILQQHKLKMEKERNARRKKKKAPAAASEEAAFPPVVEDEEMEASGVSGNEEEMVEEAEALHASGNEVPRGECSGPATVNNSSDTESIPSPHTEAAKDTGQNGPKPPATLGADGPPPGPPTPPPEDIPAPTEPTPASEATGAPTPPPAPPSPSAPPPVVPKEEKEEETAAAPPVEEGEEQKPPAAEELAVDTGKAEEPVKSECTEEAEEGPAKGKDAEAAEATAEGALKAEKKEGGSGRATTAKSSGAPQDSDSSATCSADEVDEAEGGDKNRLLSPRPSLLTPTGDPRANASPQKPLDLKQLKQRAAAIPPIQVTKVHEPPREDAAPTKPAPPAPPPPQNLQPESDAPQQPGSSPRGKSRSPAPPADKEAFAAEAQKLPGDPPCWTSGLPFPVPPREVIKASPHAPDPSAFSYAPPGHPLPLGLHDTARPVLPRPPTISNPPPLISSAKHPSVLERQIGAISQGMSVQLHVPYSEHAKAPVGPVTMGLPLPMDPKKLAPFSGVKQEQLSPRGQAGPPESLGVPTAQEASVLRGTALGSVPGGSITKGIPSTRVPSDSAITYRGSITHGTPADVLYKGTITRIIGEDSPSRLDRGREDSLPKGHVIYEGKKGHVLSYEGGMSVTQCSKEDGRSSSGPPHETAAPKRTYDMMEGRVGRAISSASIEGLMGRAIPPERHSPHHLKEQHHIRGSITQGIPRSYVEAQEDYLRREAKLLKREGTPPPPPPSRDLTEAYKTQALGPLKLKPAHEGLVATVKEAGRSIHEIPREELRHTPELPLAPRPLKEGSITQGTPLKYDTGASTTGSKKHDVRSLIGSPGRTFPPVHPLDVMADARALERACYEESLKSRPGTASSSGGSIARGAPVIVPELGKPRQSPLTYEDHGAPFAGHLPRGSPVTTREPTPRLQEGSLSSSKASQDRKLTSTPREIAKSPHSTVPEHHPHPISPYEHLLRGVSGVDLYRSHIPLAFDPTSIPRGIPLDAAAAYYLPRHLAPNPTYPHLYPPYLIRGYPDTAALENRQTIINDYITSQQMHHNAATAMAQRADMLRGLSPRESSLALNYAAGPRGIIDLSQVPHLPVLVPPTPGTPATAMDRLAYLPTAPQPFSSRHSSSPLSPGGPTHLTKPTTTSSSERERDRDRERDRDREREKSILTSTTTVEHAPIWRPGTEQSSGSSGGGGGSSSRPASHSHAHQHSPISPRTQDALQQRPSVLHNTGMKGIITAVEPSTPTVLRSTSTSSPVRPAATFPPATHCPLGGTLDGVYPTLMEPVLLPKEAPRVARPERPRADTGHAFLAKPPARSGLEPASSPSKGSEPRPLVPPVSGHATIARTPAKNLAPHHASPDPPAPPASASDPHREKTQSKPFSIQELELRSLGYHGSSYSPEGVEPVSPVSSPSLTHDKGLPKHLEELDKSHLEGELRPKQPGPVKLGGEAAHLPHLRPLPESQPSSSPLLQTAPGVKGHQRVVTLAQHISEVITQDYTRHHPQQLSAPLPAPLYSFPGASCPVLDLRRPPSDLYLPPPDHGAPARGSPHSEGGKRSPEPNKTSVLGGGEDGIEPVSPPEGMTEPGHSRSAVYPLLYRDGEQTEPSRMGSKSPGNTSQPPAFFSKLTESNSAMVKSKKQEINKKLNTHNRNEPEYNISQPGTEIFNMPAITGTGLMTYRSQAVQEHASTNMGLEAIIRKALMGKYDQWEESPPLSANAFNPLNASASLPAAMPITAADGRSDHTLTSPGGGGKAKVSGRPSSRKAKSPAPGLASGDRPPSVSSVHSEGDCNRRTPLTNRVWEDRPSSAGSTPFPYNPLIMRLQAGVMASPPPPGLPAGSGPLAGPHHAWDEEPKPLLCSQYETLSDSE
Sequence of Histone deacetylase 1 (Q13547 whole entry): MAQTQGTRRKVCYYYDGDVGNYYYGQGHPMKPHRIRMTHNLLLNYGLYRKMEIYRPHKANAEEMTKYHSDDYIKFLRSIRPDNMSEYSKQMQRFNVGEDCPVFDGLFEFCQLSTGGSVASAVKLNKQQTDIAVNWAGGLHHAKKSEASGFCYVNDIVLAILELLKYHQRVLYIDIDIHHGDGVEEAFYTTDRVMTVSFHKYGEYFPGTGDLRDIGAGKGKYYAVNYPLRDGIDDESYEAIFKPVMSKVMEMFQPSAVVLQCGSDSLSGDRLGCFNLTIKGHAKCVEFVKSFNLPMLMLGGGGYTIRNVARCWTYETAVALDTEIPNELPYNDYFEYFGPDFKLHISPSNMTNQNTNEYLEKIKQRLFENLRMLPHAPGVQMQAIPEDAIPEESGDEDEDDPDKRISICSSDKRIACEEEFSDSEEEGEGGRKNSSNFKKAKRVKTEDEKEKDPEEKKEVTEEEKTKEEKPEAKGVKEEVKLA
Sequence of DNA (cytosine-5)-methyltransferase 1 (P26358 whole entry): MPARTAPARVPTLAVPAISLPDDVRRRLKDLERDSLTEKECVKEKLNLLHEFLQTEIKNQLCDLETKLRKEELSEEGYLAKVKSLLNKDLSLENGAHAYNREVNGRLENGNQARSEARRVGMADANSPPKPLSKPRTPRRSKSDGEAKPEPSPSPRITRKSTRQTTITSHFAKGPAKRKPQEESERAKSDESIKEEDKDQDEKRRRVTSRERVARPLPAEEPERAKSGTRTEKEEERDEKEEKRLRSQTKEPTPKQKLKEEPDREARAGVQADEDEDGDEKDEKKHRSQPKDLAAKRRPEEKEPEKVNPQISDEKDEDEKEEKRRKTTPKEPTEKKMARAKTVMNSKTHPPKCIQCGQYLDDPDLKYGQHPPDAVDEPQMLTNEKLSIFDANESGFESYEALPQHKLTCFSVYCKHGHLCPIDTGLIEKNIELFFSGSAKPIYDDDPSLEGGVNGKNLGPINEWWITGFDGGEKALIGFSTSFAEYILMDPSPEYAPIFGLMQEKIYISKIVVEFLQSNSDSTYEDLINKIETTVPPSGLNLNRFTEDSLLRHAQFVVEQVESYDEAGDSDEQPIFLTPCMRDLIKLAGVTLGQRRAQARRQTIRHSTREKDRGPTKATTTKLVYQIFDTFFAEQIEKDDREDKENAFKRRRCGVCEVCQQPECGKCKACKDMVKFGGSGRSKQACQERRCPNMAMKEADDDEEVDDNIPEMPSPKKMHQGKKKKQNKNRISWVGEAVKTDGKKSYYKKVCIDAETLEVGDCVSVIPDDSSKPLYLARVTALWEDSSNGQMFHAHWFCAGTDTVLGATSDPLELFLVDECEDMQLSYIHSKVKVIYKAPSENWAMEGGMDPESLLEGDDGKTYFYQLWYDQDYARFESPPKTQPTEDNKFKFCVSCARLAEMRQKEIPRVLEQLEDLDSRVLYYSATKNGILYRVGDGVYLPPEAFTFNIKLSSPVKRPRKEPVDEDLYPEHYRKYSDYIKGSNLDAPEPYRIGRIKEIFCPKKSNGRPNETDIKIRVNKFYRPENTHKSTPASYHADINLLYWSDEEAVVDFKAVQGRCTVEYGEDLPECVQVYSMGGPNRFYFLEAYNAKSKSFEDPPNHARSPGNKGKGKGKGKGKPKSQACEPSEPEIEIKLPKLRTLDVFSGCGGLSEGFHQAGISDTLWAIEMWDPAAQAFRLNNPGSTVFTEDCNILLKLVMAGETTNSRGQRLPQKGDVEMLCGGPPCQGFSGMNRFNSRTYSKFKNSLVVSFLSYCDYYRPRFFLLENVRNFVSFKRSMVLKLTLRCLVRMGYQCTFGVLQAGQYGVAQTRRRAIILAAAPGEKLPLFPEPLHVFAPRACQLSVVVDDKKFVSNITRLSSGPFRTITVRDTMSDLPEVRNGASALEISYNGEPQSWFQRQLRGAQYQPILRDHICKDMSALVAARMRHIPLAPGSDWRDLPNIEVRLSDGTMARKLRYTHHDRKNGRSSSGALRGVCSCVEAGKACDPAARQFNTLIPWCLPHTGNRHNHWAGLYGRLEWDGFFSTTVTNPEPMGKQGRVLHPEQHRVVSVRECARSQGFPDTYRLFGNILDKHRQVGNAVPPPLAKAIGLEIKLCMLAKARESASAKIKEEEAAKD

SMILES | IC50 [1] [nM] | GI50 (NCI-H929) [nM] | Activity [2] | Activity (MM1.S [3]) [%] | GI50 [4] [nM] | GI50 (MM1.S [5]; time hrs <=72, read-out: GI50) [nM] | GI50 (MM1.S [5]; [13]) [nM] | GI50 (JJN-3) [nM] | IC50 (Histone deacetylase 1) [nM] | IC50 [6] [nM] | IC50 [7] [nM] | LC50 (THLE-2) [nM] | pLC50 (THLE-2) | half-life [8] [h] | inhibition at 10 min, 10 µM (CYP2C9) [%] | Vd/F [9] [L] | remaining at 1 h [10] [%] | inhibition at 10 min, 10 µM (CYP2D6) [%] | CLint scaled [11] [mL/min/kg] | Activity (MM1.S [12]) [mm3]
COc1cc2c(NCC3CCN(c4ncc(C(=O)NO)cn4)CC3)cc(-c3ccc(C)o3)nc2cc1OCCCN1CCCC1 | 5 | 981 | Toxic | 15 | 1300 | 2080 | 2090 | 6040 | 3 | 269 | 1160 | 10900 | 4.96 |  |  |  |  |  |  | 
COc1cc2nc(-c3ccc(C)o3)cc(NCC3CCN(c4ncc(C(=O)NO)cn4)CC3)c2cc1OC | 18 | 103 |  |  | 547 | 32 | 31.6 | 482 | 7 | > 10000 |  | 794 | 6.1 | 8.46 | 0 | 6.56 | 50.8 | 10.8 | 54.2 | 1788
